Assay results taken from ChEMBL document CHEMBL1124378, “Synthesis and pharmacological evaluation of a series of 4-piperazinylpyrazolo[3,4-b]- and -[4,3-b][1,5]benzodiazepines as potential anxiolytics” (J Med Chem, 1989).

Tests used:
Rattus norvegicus [1] = test: Compound administered perorally was evaluated for the conditioned avoidance response in rats; format: functional
Outline: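 Olac-Wistar rats (120-130 g) trained to cross a shuttle box on a 5-s buzzer, with mild shock if no response within 1 s after it ends. Only high-responders used. Groups of five were dosed orally in water or 0.5% carboxymethylcellulose 1 h 50 min before testing. After 10-min habituation they were tested 20 min. Blockade = shocks as % of stimuli presented.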

[2] = molecular target: D(2) dopamine receptor (Bos taurus) (UniProt P20288); test: Inhibition of [3H]spiperone binding to Dopamine receptor D2 from calf caudate
Mus musculus [3] = test: Compound administered perorally was evaluated for the hypothermia (rectal temperature) in mice; format: functional
Outline: (§1)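 Groups of three CFW mice (21-23 g) received oral compound in water or 0.5% carboxymethylcellulose. Rectal temperature was taken at 0.25, 2.5 and 5.0 h. Mean change from the group's initial mean was summed over the three times. Hypothermia scored if the summed reduction was >4 °C.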

Rattus norvegicus [4] = test: Rotarod response in rat to assess muscular incoordination (following p.o. dosing); format: functional
Outline: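 Male Olac-Wistar rats (140-150 g), five per group, fed ad libitum, dosed orally. Tested 1 and 2 h later on a horizontal rod (2 rpm, 32 mm diameter), maximum 30 s. Mean time compared with vehicle controls by Mann-Whitney U test, significant at p < 0.05.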

[5] = molecular target: Muscarinic acetylcholine receptor; test: Compound was evaluated for the inhibition of [3H]QNB binding to Muscarinic acetylcholine receptor from male Olac rat brain.
Mus musculus [6] = test: Dose below which no catalepsy was observed at any time period (following p.o. dosing); format: functional
Outline: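 CFW mice (21-23 g), three per group, dosed orally in water or 0.5% carboxymethylcellulose. Checked at 0.25, 2.5 and 5.0 h for holding one hind limb on a 2-cm rubber bung and staying on a vertical grid, judged against a control by a trained observer.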

Mus musculus [7] = test: Compound administered perorally was evaluated for the hypothermia (rectal temperature ) in mice; format: functional; outline: as §1
[8] = molecular target: Muscarinic acetylcholine receptor; test: Inhibition of [3H]QNB binding to muscarinic cholinergic receptor from male Olac rat brain.
[9] = molecular target: D(2) dopamine receptor (Bos taurus) (UniProt P20288); test: Inhibition of [3H]spiperone binding to dopamine receptor D2 from calf caudate

Row | SMILES | ED (Rattus norvegicus [1]) [mg/kg] | IC50 [2] [µM] | EDmin (Mus musculus [3]) [mg/kg] | ED (Rattus norvegicus [4]) [mg/kg] | IC50 [5] [µM] | EDmin (Mus musculus [6]) [mg/kg] | EDmin (Mus musculus [7]) [mg/kg] | IC50 [8] [µM] | IC50 [9] [µM]
1 | CN1CCN(C2=Nc3cc(C(=O)c4ccccc4)ccc3Nc3nn(C)cc32)CC1 | >50 | > 10 | >400 | >50 | > 1 | >400 |  |  | 
2 | CCn1cc2c(n1)Nc1cc(Cl)c(Cl)cc1N=C2N1CCN(C)CC1 | >20 | 3.8 | 50 | 20 | > 1 | 200 |  |  | 
3 | Cn1cc2c(n1)Nc1ccc(F)cc1N=C2N1CCCCC1 | 50 | > 10 | 400 | >50 | > 10 | >400 |  |  | 
4 | Cn1cc2c(n1)Nc1ccc(F)cc1N=C2N1CCN(CCO)CC1 | >50 | 5.1 | >200 | >50 | > 100 | >200 |  |  | 
5 | Cc1nn(C)c2c1Nc1ccc(F)cc1N=C2N1CCN(C)CC1 | >50 | > 10 | >200 | >50 | > 100 | >200 |  |  | 
6 | CN1CCN(C2=Nc3cc(C(F)(F)F)ccc3Nc3nn(C)cc32)CC1 | 25 | 1.6 | 50 | >30 | > 10 | 200 |  |  | 
7 | CN1CCN(C2=Nc3ccc(Cl)cc3Nc3nn(C)cc32)CC1 | >50 | > 10 | 100 | >50 | > 100 | >400 |  |  | 
8 | CN1CCN(C2=Nc3cc(S(C)(=O)=O)ccc3Nc3nn(C)cc32)CC1 |  | > 10 | >200 | >50 | > 100 | >200 |  |  | 
9 | CN1CCN(C2=Nc3cc(Cl)c(Cl)cc3Nc3nn(C)cc32)CC1 | >20 | > 10 |  | >50 | > 1 | 50 | 25 |  | 
10 | CN1CCN(C2=Nc3cc(F)ccc3Nc3nn(C)c(-c4ccccc4)c32)CC1 | >50 |  | 200 | >50 |  | >400 |  | > 100 | 2.1
11 | Cc1c2c(nn1C)C(N1CCN(C)CC1)=Nc1cc(F)ccc1N2 |  | > 10 |  |  |  |  |  |  | 
12 | Cn1cc2c(n1)Nc1ccc(F)cc1N=C2N1CC[N+](C)([O-])CC1 | >50 |  | 50 | >50 |  | 100 |  | > 1 | > 10
13 | CN1CCN(C2=Nc3cc(F)ccc3Nc3nn(Cc4ccccc4)cc32)CC1 | 50 |  | 100 | >50 |  | >400 |  | > 100 | 0.4
14 | CCCCCCCCCCn1cc2c(n1)Nc1ccc(Cl)cc1N=C2N1CCN(C)CC1 | >50 | 2.5 |  | >50 | > 10 | >400 | >400 |  | 
15 | CCn1cc2c(n1)Nc1ccc(Cl)cc1N=C2N1CCN(C)CC1 | >15 |  | 6.25 | 20 |  | >400 |  | > 1 | 0.34
16 | CCOC(=O)N1CCN(C2=Nc3cc(F)ccc3Nc3nn(C)cc32)CC1 | >50 | > 10 | >200 | >50 | > 100 | >200 |  |  | 
17 | CC(C)Cn1cc2c(n1)Nc1ccc(Cl)cc1N=C2N1CCN(C)CC1 | >50 |  | 50 | >50 |  | 200 |  | > 10 | 3.3
18 | Cn1cc2c(n1)Nc1ccc(Cl)cc1N=C2N | >25 | > 10 | 25 | >50 | > 100 | >25 |  |  | 
19 | CN(C)CCNC1=Nc2cc(F)ccc2Nc2nn(C)cc21 | >50 | > 10 | >400 | >50 | 6.1 | >400 |  |  | 
20 | CN1CCN(C2=Nc3cc(F)ccc3Nc3nn(-c4ccccc4)cc32)CC1 | 50 | 2.6 | >200 | >50 |  | >200 |  | > 10 | 
21 | CN1CCN(C2=Nc3c(Cl)cccc3Nc3nn(C)cc32)CC1 | >50 | 0.86 | 25 | >50 | > 100 | >400 |  |  | 
22 | Cn1cc2c(n1)Nc1ccc(F)cc1N=C2N1CCN(Cc2ccccc2)CC1 | >50 | 2.7 | 50 | 50 | > 100 | >200 |  |  | 
23 | CN1CCN(C2=Nc3cccc(Cl)c3Nc3nn(C)cc32)CC1 | >50 | 4.7 | 184 | >50 | > 100 | 184 |  |  | 
24 | CN1CCN(C2=Nc3cc(I)ccc3Nc3nn(C)cc32)CC1 | >20 | > 1 | 50 | 25 |  | 50 |  |  | 
25 | CN1CCN(C2=Nc3cc(Cl)ccc3Nc3nn(C4CCCC4)cc32)CC1 | 50 |  | 50 | >50 |  | >400 |  | > 10 | 0.14
26 | Cn1cc2c(n1)Nc1ccc(F)cc1N=C2N1CCOCC1 | >50 | > 100 | 200 | >50 | > 100 | >400 |  |  | 
27 | CN1CCN(C2=Nc3cc(F)c(F)cc3Nc3nn(C)cc32)CC1 | 50 |  | 25 | >50 |  | >200 |  | 21 | 0.76
28 | Cn1cc2c(n1)Nc1ccc(F)cc1N=C2N1CCN(CC2CC2)CC1 | >15 | 0.9 | 50 | 30 | > 10 | 100 |  |  | 
